Experimental data reported in ChEMBL document CHEMBL2407075, “Sulphonamido-quinoxalines: search for anticancer agent” (Eur J Med Chem, 2013).

What was measured:
Format in all cases: functional
BT-549 = assay: Growth inhibition of human BT549 cells assessed as cell growth at 10^-4 M after 48 hrs by sulforhodamine B assay; details: BT-549, 48 h, read-out: Activity
Method in brief: (§1)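 Five-dose NCI-60 run (0.01, 0.1, 1, 10 and 100 µM, as 10-fold dilutions from a DMSO stock made at 400× the top final level). Cells were grown in RPMI 1640 with 5% FBS and 2 mM glutamine and plated for 24 h. They were then exposed for 48 h at 37 °C and 5% CO2. TCA fixation was followed by SRB staining with A515 read-out. Percent growth was taken relative to time-zero and control plates.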

MOLT-4 [1] = assay: Growth inhibition of human MOLT4 cells after 48 hrs by sulforhodamine B assay; details: MOLT-4, 48 h; for CC50: read-out: LC50 (the source's name)
Method in brief: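 Leukemia suspension cells in RPMI 1640 with 5% FBS and 2 mM L-glutamine were plated at 5000–40,000 cells/well and grown 24 h. Five concentrations (0.01–100 µM) were given for 48 h at 37 °C. Settled cells were fixed with 80% TCA (16% final) and SRB-stained, read at 515 nm. GI50 came from dose–response curves against time-zero and control plates.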

[2] = Growth inhibition of human EKVX cells assessed as cell growth at 10^-4 M after 48 hrs by sulforhodamine B assay; details: read-out: Activity; method in brief: as §1
ACHN = assay: Growth inhibition of human ACHN cells assessed as cell growth at 10^-5 M after 48 hrs by sulforhodamine B assay; details: read-out: Activity; method in brief: as §1
A498 = assay: Growth inhibition of human A498 cells assessed as cell growth at 10^-6 M after 48 hrs by sulforhodamine B assay; details: A498, 48 h, read-out: Activity; method in brief: as §1
NCI-H226 [3] = assay: Growth inhibition of human NCI-H226 cells assessed as cell growth at 10^-8 M after 48 hrs by sulforhodamine B assay; details: NCI-H226, 48 h, read-out: Activity
OVCAR-8 = assay: Growth inhibition of human OVCAR8 cells after 48 hrs by sulforhodamine B assay; details: OVCAR-8, 48 h; for CC50: read-out: LC50 (the source's name)
Method in brief: (§2)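 Five-dose NCI 60 screen at 0.01, 0.1, 1, 10 and 100 µM, 48 h exposure after 24 h preincubation, in RPMI 1640 with 5% FBS and 2 mM glutamine. Fixed with TCA (10% final for adherent cells, 16% for suspension cells), stained with SRB, A515 read. Percent growth uses time-zero (Tz), control and treated plates. GI50, TGI and LC50 are read from the dose-response curves.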

DU-145 = assay: Growth inhibition of human DU145 cells assessed as cell growth at 10^-6 M after 48 hrs by sulforhodamine B assay; details: DU-145, 48 h, read-out: Activity; method in brief: as §1
CAKI-1 = assay: Growth inhibition of human CAKI-1 cells assessed as cell growth at 10^-4 M after 48 hrs by sulforhodamine B assay; details: CAKI-1, 48 h, read-out: Activity; method in brief: as §1
SR = assay: Growth inhibition of human SR cells assessed as cell growth at 10^-8 M after 48 hrs by sulforhodamine B assay; details: read-out: Activity
MOLT-4 [4] = assay: Growth inhibition of human MOLT4 cells assessed as cell growth at 10^-8 M after 48 hrs by sulforhodamine B assay; details: MOLT-4, 48 h, read-out: Activity
HL-60(TB) = assay: Growth inhibition of human HL-60(TB) cells assessed as cell growth at 10^-7 M after 48 hrs by sulforhodamine B assay; details: HL-60, 48 h, read-out: Activity
Method in brief: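 HL-60(TB) suspension cells were treated 48 h at 37 °C within the five-dose series (0.01–100 µM), fixed with 16% final TCA and SRB-stained, read at 515 nm. Percentage growth at each concentration = (Ti−Tz)/(C−Tz)×100, or (Ti−Tz)/Tz×100 when Ti<Tz, with time-zero (Tz) and untreated control (C) plates.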

SN12C = assay: Growth inhibition of human SN12C cells after 48 hrs by sulforhodamine B assay; details: for CC50: read-out: LC50 (the source's name)
Method in brief: (§3)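 Adherent cells in RPMI 1640 with 5% FBS and 2 mM L-glutamine were plated at 5000–40,000 cells/well and grown 24 h. Five concentrations (0.01–100 µM, DMSO stock) were added for 48 h at 37 °C. Cells were fixed with cold TCA (10% final) and stained with SRB, read at 515 nm. GI50 came from log concentration–growth curves against time-zero and control plates.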

SNB-19 = assay: Growth inhibition of human SNB19 cells assessed as cell growth at 10^-5 M after 48 hrs by sulforhodamine B assay; details: SNB-19, 48 h, read-out: Activity
Malme-3M = assay: Growth inhibition of human MALME-3M cells assessed as cell growth at 10^-5 M after 48 hrs by sulforhodamine B assay; details: read-out: Activity
HOP-62 = assay: Growth inhibition of human HOP62 cells assessed as cell growth at 10^-8 M after 48 hrs by sulforhodamine B assay; details: HOP-62, 48 h, read-out: Activity
Method in brief: (§4)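 Five-dose screen at NCI. Cells in RPMI 1640 with 5% FBS and 2 mM L-glutamine, seeded at 5000–40,000 cells/well and grown 24 h at 37 °C, 5% CO2 before dosing, with time-zero plates TCA-fixed. Drug diluted from DMSO stock to 0.01, 0.1, 1, 10 and 100 µM final, 48 h. Cells fixed with cold TCA (10% final), stained with 0.4% SRB and read at 515 nm. Percent growth from Tz, control and test absorbances; GI50, TGI and LC50 from dose-response curves.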

SF-539 = assay: Growth inhibition of human SF539 cells assessed as cell growth at 10^-6 M after 48 hrs by sulforhodamine B assay; details: SF-539, 48 h, read-out: Activity
[5] = Growth inhibition of human Hs 578T cells assessed as cell growth at 10^-8 M after 48 hrs by sulforhodamine B assay; details: read-out: Activity; method in brief: as §4
SK-MEL-28 = assay: Growth inhibition of human SK-MEL-28 cells after 48 hrs by sulforhodamine B assay; details: SK-MEL-28, 48 h; for CC50: read-out: LC50 (the source's name); method in brief: as §3
HT-29 = assay: Growth inhibition of human HT-29 cells assessed as cell growth at 10^-4 M after 48 hrs by sulforhodamine B assay; details: HT-29, 48 h, read-out: Activity; method in brief: as §4
NCI-H226 [6] = assay: Growth inhibition of human NCI-H226 cells after 48 hrs by sulforhodamine B assay; details: NCI-H226, 48 h, read-out: LC50 (the source's name); method in brief: as §3
T47D = assay: Growth inhibition of human T47D cells assessed as cell growth at 10^-6 M after 48 hrs by sulforhodamine B assay; details: read-out: Activity
MCF7 = assay: Growth inhibition of human MCF7 cells assessed as cell growth at 10^-8 M after 48 hrs by sulforhodamine B assay; details: MCF7, 48 h, read-out: Activity
SK-OV-3 [7] = assay: Growth inhibition of human SKOV3 cells after 48 hrs by sulforhodamine B assay; details: SK-OV-3, 48 h; for CC50: read-out: LC50 (the source's name); method in brief: as §2
SK-OV-3 [8] = assay: Growth inhibition of human SKOV3 cells assessed as cell growth at 10^-7 M after 48 hrs by sulforhodamine B assay; details: SK-OV-3, 48 h, read-out: Activity

Row | SMILES | growth at 100 µM (BT-549) [%] | CC50 (MOLT-4 [1]) [µM] | growth at 100 µM [2] [%] | growth at 10 µM (ACHN) [%] | growth at 1 µM (A498) [%] | growth at 0.01 µM (NCI-H226 [3]) [%] | TGI (OVCAR-8) [µM] | CC50 (OVCAR-8) [µM] | growth at 1 µM (DU-145) [%] | growth at 100 µM (CAKI-1) [%] | growth at 0.01 µM (SR) [%] | growth at 0.01 µM (MOLT-4 [4]) [%] | growth at 0.1 µM (HL-60(TB)) [%] | TGI (SN12C) [µM] | CC50 (SN12C) [µM] | growth at 10 µM (SNB-19) [%] | growth at 10 µM (Malme-3M) [%] | growth at 0.01 µM (HOP-62) [%] | growth at 1 µM (SF-539) [%] | growth at 0.01 µM [5] [%] | further results
1 | O=S(=O)(Nc1ccc(Cl)cc1)c1ccc2nc(-c3ccccc3)c(-c3ccccc3)nc2c1 | 61 | > 100 | 65 | 6 | 65 | 91 | > 100 | > 100 | 93 | 65 | 92 | 97 | 99 | > 100 | > 100 | 17 | -43 | 96 | 101 | 84 | TGI (SK-MEL-28): > 100 µM; CC50 (SK-MEL-28): > 100 µM; growth at 100 µM (HT-29): 53%; CC50 (NCI-H226 [6]): > 100 µM; growth at 1 µM (T47D): 69%; growth at 0.01 µM (MCF7): 95%; TGI (SK-OV-3 [7]): > 100 µM; CC50 (SK-OV-3 [7]): > 100 µM; growth at 0.1 µM (SK-OV-3 [8]): 99%
2 | O=S(=O)(Nc1ccccn1)c1ccc2nc(-c3ccccc3)c(-c3ccccc3)nc2c1 | 49 | > 100 | 50 | 6 | 66 | 100 | > 100 | > 100 | 95 | 73 | 93 | 96 | 97 | > 100 | > 100 | 17 | -40 | 96 | 96 | 93 | GI50 (MOLT-4 [1]): 1.89 µM; GI50 (OVCAR-8): 2.6 µM; TGI (SK-MEL-28): > 100 µM; CC50 (SK-MEL-28): > 100 µM; growth at 100 µM (HT-29): 24%; CC50 (NCI-H226 [6]): > 100 µM; growth at 1 µM (T47D): 54%; growth at 0.01 µM (MCF7): 95%; GI50 (SK-OV-3 [7]): 3.58 µM; TGI (SK-OV-3 [7]): > 100 µM; CC50 (SK-OV-3 [7]): > 100 µM; growth at 0.1 µM (SK-OV-3 [8]): 98%
